In ChEMBL document CHEMBL1143542, “Structure-activity relationships of bivalent aminoglycosides and evaluation of their microbiological activities” (2005):
In brackets after ≈: the same amount, converted by molar mass.

What was measured:
Pseudomonas aeruginosa [1] = test: Susceptibility testing against Pseudomonas aeruginosa ATCC 27853; R=Resistant; format: functional, organism-based
How it was run: (§1)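 Disk diffusion susceptibility profiling of P. aeruginosa reference and clinical isolates against empirically used antipseudomonal antibiotics. Each isolate was categorised as susceptible, intermediate or resistant.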

Pseudomonas aeruginosa [2] = test: Susceptibility testing against Pseudomonas aeruginosa PAE_NUH20; S=Susceptible; format: functional, organism-based
How it was run: (§2)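 Disk diffusion susceptibility profiling against a panel of empirically used antipseudomonal antibiotics. Each strain was categorised as susceptible (S) or intermediate (I).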

Pseudomonas aeruginosa [3] = test: Susceptibility testing against Pseudomonas aeruginosa PAE_NUH01; R=Resistant; format: functional, organism-based; how it was run: as §1
Pseudomonas aeruginosa [4] = test: Susceptibility testing against Pseudomonas aeruginosa PAE_NUH03; R=Resistant; format: functional, organism-based; how it was run: as §1
Pseudomonas aeruginosa [5] = test: Susceptibility testing against Pseudomonas aeruginosa PAE_NUH05; R=Resistant; format: functional, organism-based; how it was run: as §1
Pseudomonas aeruginosa [6] = test: Susceptibility testing against Pseudomonas aeruginosa PAE_NUH24; R=Resistant; format: functional, organism-based; how it was run: as §1
Pseudomonas aeruginosa [7] = test: Susceptibility testing against Pseudomonas aeruginosa PAE_NUH22; R=Resistant; format: functional, organism-based; how it was run: as §1
Pseudomonas aeruginosa [8] = test: Susceptibility testing against Pseudomonas aeruginosa PAE_NUH21; R=Resistant; format: functional, organism-based; how it was run: as §1
Pseudomonas aeruginosa [9] = test: Susceptibility testing against Pseudomonas aeruginosa PAE_NUH17; S=Susceptible; format: functional, organism-based; how it was run: as §2
Pseudomonas aeruginosa [10] = test: Susceptibility testing against Pseudomonas aeruginosa PAE_NUH19; R=Resistant; format: functional, organism-based; how it was run: as §1
Pseudomonas aeruginosa [11] = test: Susceptibility testing against Pseudomonas aeruginosa PAE_NUH23; R=Resistant; format: functional, organism-based; how it was run: as §1
Pseudomonas aeruginosa [12] = test: Susceptibility testing against Pseudomonas aeruginosa PAE_NUH06; R=Resistant; format: functional, organism-based; how it was run: as §1
Pseudomonas aeruginosa [13] = test: Susceptibility testing against Pseudomonas aeruginosa PAE_NUH18; R=Resistant; format: functional, organism-based; how it was run: as §1
Pseudomonas aeruginosa [14] = test: Susceptibility testing against Pseudomonas aeruginosa PAE_NUH02; R=Resistant; format: functional, organism-based; how it was run: as §1
Pseudomonas aeruginosa [15] = test: Susceptibility testing against Pseudomonas aeruginosa PAE_NUH04; R=Resistant; format: functional, organism-based; how it was run: as §1
Pseudomonas aeruginosa [16] = test: Susceptibility testing against Pseudomonas aeruginosa PAE_NUH07; R=Resistant; format: functional, organism-based; how it was run: as §1
Pseudomonas aeruginosa [17] = test: Susceptibility testing against Pseudomonas aeruginosa PAE_NUH25; S=Susceptible; format: functional, organism-based; how it was run: as §2
Enterococcus faecalis = test: In vitro minimum inhibitory concentration against Enterococcus faecalis 29212; format: functional
How it was run: (§3)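 Broth microdilution following CLSI M100-S12. Stocks were 10 mg/mL in water, diluted in Mueller–Hinton broth to a top level of 128, then serially 2-fold in plates. Bacteria in cation-adjusted Mueller–Hinton broth were mixed 1:1 with drug and incubated 16–20 h at 35 °C. MIC was the lowest concentration with no visible growth. Run in duplicate with no-antibiotic and no-inoculum (sterility) controls.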

Escherichia coli = test: In vitro minimum inhibitory concentration against Escherichia coli ATCC 25922; format: functional; how it was run: as §3
Pseudomonas aeruginosa [18] = test: In vitro minimum inhibitory concentration against Pseudomonas aeruginosa PAO-1; format: functional; how it was run: as §3
Pseudomonas aeruginosa [19] = test: In vitro minimum inhibitory concentration against Pseudomonas aeruginosa ATCC 27853; format: functional; how it was run: as §3
Staphylococcus aureus [20] = test: In vitro minimum inhibitory concentration against Staphylococcus aureus ATCC 29213; format: functional; how it was run: as §3
Staphylococcus aureus [21] = test: In vitro minimum inhibitory concentration against Staphylococcus aureus MRSA 3359; format: functional; how it was run: as §3
Pseudomonas aeruginosa [22] = test: Minimum inhibitory concentration against Pseudomonas aeruginosa PAE_NUH23; format: functional; how it was run: as §3
Pseudomonas aeruginosa [23] = test: Minimum inhibitory concentration against Pseudomonas aeruginosa ATCC 27853; format: functional; how it was run: as §3
Pseudomonas aeruginosa [24] = test: Minimum inhibitory concentration against Pseudomonas aeruginosa PAE_NUH02; format: functional; how it was run: as §3
Pseudomonas aeruginosa [25] = test: Minimum inhibitory concentration against Pseudomonas aeruginosa PAE_NUH18; format: functional; how it was run: as §3
Pseudomonas aeruginosa [26] = test: Minimum inhibitory concentration against Pseudomonas aeruginosa PAE_NUH01; format: functional; how it was run: as §3
Pseudomonas aeruginosa [27] = test: Minimum inhibitory concentration against Pseudomonas aeruginosa PAE_NUH17; format: functional; how it was run: as §3
Pseudomonas aeruginosa [28] = test: Minimum inhibitory concentration against Pseudomonas aeruginosa PAE_NUH25; format: functional; how it was run: as §3
Pseudomonas aeruginosa [29] = test: Minimum inhibitory concentration against Pseudomonas aeruginosa PAE_NUH22; format: functional; how it was run: as §3
Pseudomonas aeruginosa [30] = test: In vitro minimum inhibitory concentration against Pseudomonas aeruginosa PAO-1 Minimum inhibitory concentration against Pseudomonas aeruginosa PAO-1; format: functional; how it was run: as §3
Pseudomonas aeruginosa [31] = test: Minimum inhibitory concentration against Pseudomonas aeruginosa PAE_NUH20; format: functional; how it was run: as §3
Pseudomonas aeruginosa [32] = test: Minimum inhibitory concentration against Pseudomonas aeruginosa PAE_NUH24; format: functional; how it was run: as §3
Pseudomonas aeruginosa [33] = test: Minimum inhibitory concentration against Pseudomonas aeruginosa PAE_NUH03; format: functional; how it was run: as §3
Pseudomonas aeruginosa [34] = test: Minimum inhibitory concentration against Pseudomonas aeruginosa PAE_NUH04; format: functional; how it was run: as §3
Pseudomonas aeruginosa [35] = test: Minimum inhibitory concentration against Pseudomonas aeruginosa PAE_NUH19; format: functional; how it was run: as §3
Pseudomonas aeruginosa [36] = test: Minimum inhibitory concentration against Pseudomonas aeruginosa PAE_NUH05; format: functional; how it was run: as §3
Pseudomonas aeruginosa [37] = test: Minimum inhibitory concentration against Pseudomonas aeruginosa PAE_NUH21; format: functional; how it was run: as §3
Pseudomonas aeruginosa [38] = test: Minimum inhibitory concentration against Pseudomonas aeruginosa PAE_NUH06; format: functional; how it was run: as §3
Pseudomonas aeruginosa [39] = test: Minimum inhibitory concentration against Pseudomonas aeruginosa PAE_NUH07; format: functional; how it was run: as §3

## COc1cc(Cc2cnc(N)nc2N)cc(OC)c1OC.Cc1cc(NS(=O)(=O)c2ccc(N)cc2)no1
Pseudomonas aeruginosa [1]
  Activity: Resistant
Pseudomonas aeruginosa [2]
  Activity: Susceptible
Pseudomonas aeruginosa [3]
  Activity: Resistant
Pseudomonas aeruginosa [4]
  Activity: Resistant
Pseudomonas aeruginosa [5]
  Activity: Resistant
Pseudomonas aeruginosa [6]
  Activity: Resistant
Pseudomonas aeruginosa [7]
  Activity: Resistant
Pseudomonas aeruginosa [8]
  Activity: Resistant
Pseudomonas aeruginosa [9]
  Activity: Susceptible
Pseudomonas aeruginosa [10]
  Activity: Resistant
Pseudomonas aeruginosa [11]
  Activity: Resistant
Pseudomonas aeruginosa [12]
  Activity: Resistant
Pseudomonas aeruginosa [13]
  Activity: Resistant
Pseudomonas aeruginosa [14]
  Activity: Resistant
Pseudomonas aeruginosa [15]
  Activity: Resistant
Pseudomonas aeruginosa [16]
  Activity: Resistant
Pseudomonas aeruginosa [17]
  Activity: Susceptible

## NC[C@H]1O[C@H](O[C@H]2[C@H](OC[C@H](O)CN3CC4CC3CN4C[C@@H](O)CO[C@@H]3[C@@H](O)[C@H](N)C[C@H](N)[C@H]3O[C@H]3O[C@H](CN)[C@@H](O)[C@H](O)[C@H]3N)[C@@H](O)[C@H](N)C[C@@H]2N)[C@H](N)[C@@H](O)[C@@H]1O
Enterococcus faecalis
  MIC: > 50 µg/mL
Escherichia coli
  MIC: > 50 µg/mL
Pseudomonas aeruginosa [18]
  MIC: 50 µg/mL (≈ 58.5 µM)
Pseudomonas aeruginosa [19]
  MIC: 12.5 µg/mL (≈ 14.6 µM)
Staphylococcus aureus [20]
  MIC: 12.5 µg/mL (≈ 14.6 µM)
Staphylococcus aureus [21]
  MIC: > 50 µg/mL

## NC[C@H]1O[C@H](O[C@H]2[C@H](OC[C@H](O)CNCCCCNC[C@@H](O)CO[C@@H]3[C@@H](O)[C@H](N)C[C@H](N)[C@H]3O[C@H]3O[C@H](CN)[C@@H](O)[C@H](O)[C@H]3N)[C@@H](O)[C@H](N)C[C@@H]2N)[C@H](N)[C@@H](O)[C@@H]1O
Pseudomonas aeruginosa [22]
  MIC: 16 µg/mL (≈ 18.9 µM)
Pseudomonas aeruginosa [23]
  MIC: 1 µg/mL (≈ 1.18 µM)
Pseudomonas aeruginosa [24]
  MIC: 6.3 µg/mL (≈ 7.46 µM)
Pseudomonas aeruginosa [25]
  MIC: 8 µg/mL (≈ 9.47 µM)
Pseudomonas aeruginosa [26]
  MIC: 6.3 µg/mL (≈ 7.46 µM)
Pseudomonas aeruginosa [27]
  MIC: 32 µg/mL (≈ 37.9 µM)
Pseudomonas aeruginosa [28]
  MIC: 8 µg/mL (≈ 9.47 µM)
Pseudomonas aeruginosa [29]
  MIC: 16 µg/mL (≈ 18.9 µM)
Pseudomonas aeruginosa [30]
  MIC: 2 µg/mL (≈ 2.37 µM)
Enterococcus faecalis
  MIC: > 50 µg/mL
Pseudomonas aeruginosa [31]
  MIC: 16 µg/mL (≈ 18.9 µM)
Pseudomonas aeruginosa [32]
  MIC: 16 µg/mL (≈ 18.9 µM)
Escherichia coli
  MIC: 4 µg/mL (≈ 4.73 µM)
Pseudomonas aeruginosa [33]
  MIC: 6.3 µg/mL (≈ 7.46 µM)
Pseudomonas aeruginosa [19]
  MIC: 4 µg/mL (≈ 4.73 µM)
Pseudomonas aeruginosa [34]
  MIC: 3.1 µg/mL (≈ 3.67 µM)
Pseudomonas aeruginosa [35]
  MIC: 8 µg/mL (≈ 9.47 µM)
Staphylococcus aureus [20]
  MIC: 1 µg/mL (≈ 1.18 µM)
Pseudomonas aeruginosa [36]
  MIC: 3.1 µg/mL (≈ 3.67 µM)
Staphylococcus aureus [21]
  MIC: 16 µg/mL (≈ 18.9 µM)
Pseudomonas aeruginosa [37]
  MIC: 16 µg/mL (≈ 18.9 µM)
Pseudomonas aeruginosa [38]
  MIC: 6.3 µg/mL (≈ 7.46 µM)
Pseudomonas aeruginosa [39]
  MIC: 3.1 µg/mL (≈ 3.67 µM)
